Experiment [1] concerns the target Calcium/calmodulin-dependent protein kinase type 1 (Homo sapiens) (UniProt Q14012). The experiment is described as follows: Inhibition of human recombinant CaMK1a at 15 nM in presence of ATP by radiometric assay relative to control.
In experiment [2] the target is T1, Serine/threonine-protein kinase BRSK2 (Homo sapiens) (UniProt Q8IWQ3).
T1 sequence (whole entry): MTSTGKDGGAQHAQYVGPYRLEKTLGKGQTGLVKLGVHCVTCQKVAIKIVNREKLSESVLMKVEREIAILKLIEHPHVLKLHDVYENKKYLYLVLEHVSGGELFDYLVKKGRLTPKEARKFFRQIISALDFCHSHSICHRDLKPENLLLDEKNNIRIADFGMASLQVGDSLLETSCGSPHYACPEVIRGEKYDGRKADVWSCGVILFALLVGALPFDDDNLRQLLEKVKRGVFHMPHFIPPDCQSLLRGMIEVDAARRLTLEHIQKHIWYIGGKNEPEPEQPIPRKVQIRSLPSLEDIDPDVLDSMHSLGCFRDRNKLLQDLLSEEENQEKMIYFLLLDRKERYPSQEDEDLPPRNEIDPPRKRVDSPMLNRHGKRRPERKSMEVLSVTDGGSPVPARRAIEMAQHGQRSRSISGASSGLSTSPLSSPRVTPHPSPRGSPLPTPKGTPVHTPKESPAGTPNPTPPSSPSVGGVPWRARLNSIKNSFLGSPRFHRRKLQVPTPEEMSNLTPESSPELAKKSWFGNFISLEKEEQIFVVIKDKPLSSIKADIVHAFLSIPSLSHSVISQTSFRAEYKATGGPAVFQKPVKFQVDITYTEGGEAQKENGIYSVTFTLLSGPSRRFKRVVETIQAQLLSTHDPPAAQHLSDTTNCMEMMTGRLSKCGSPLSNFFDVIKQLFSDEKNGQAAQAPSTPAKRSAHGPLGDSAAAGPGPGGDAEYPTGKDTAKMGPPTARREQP
The experiment is described as follows: Inhibition of human recombinant BRSK2 at 15 nM related to control ULK1. In short, it runs like this:
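Recombinant human kinase panel (327 kinases) run as radiometric activity assays, each kinase in duplicate at one compound concentration. Activity remaining expressed relative to vehicle control; percent inhibition taken as 100% minus % activity remaining.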

In experiment [3] the target is Serine/threonine-protein kinase VRK2 (Homo sapiens) (UniProt Q86Y07). The experiment is described as follows: Inhibition of human recombinant VRK2 at 15 nM related to control ULK1.
Serine/threonine-protein kinase VRK2 (Homo sapiens), sequence (Q86Y07 whole entry): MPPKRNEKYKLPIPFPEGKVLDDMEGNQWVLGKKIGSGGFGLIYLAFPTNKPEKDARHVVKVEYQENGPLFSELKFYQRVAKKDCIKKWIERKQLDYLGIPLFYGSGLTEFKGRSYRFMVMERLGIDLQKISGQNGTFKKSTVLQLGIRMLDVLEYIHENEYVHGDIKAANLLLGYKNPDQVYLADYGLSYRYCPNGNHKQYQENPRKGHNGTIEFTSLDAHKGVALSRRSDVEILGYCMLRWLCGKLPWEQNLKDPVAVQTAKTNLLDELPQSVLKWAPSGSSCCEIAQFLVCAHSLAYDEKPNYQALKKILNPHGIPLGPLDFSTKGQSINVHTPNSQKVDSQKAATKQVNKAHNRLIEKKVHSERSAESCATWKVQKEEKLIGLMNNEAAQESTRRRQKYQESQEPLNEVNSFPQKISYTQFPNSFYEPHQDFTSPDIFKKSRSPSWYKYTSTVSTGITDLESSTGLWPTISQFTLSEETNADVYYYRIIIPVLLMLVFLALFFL
Experiment [4] has as its target T2, Dual specificity mitogen-activated protein kinase kinase 6 (Homo sapiens) (UniProt P52564).
T2 sequence (whole entry): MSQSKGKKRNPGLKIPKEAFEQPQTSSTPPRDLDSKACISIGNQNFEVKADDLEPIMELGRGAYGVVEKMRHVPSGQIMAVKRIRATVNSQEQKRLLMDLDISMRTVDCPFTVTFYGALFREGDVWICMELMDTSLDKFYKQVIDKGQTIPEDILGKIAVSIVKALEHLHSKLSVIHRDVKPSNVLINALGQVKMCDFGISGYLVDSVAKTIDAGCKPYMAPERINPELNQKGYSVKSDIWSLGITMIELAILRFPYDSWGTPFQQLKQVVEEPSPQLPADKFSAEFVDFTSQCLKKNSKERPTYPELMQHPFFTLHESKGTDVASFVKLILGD
The experiment in a line: Inhibition of human recombinant MAP2K6 at 40 nM related to control ULK1.

Experiment [5] has as its target Serine/threonine-protein kinase SIK3 (Homo sapiens) (UniProt Q9Y2K2). The experiment is described as follows: Inhibition of human recombinant QSK at 40 nM related to control ULK1.
The target in experiment [6] is Serine/threonine-protein kinase 38-like (Homo sapiens) (UniProt Q9Y2H1). The experiment in a line: Inhibition of human recombinant NDR2 at 500 nM related to control ULK1.
Serine/threonine-protein kinase 38-like (Homo sapiens), sequence (Q9Y2H1 2-464 limits assumed): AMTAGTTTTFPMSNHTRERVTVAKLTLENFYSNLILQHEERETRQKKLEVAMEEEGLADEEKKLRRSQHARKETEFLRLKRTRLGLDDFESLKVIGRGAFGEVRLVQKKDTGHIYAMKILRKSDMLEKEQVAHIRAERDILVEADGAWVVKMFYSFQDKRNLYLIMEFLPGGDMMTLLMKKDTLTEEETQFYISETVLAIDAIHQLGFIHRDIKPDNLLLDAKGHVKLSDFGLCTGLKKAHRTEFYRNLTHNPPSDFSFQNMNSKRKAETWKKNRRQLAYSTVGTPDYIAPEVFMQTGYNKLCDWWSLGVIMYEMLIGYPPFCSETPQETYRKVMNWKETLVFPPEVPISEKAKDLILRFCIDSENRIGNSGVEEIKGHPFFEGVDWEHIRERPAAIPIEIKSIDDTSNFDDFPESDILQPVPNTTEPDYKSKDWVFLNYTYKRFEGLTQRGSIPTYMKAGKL
In experiment [7] the target is T3, NUAK family SNF1-like kinase 2 (Homo sapiens) (UniProt Q9H093).
T3 sequence (whole entry): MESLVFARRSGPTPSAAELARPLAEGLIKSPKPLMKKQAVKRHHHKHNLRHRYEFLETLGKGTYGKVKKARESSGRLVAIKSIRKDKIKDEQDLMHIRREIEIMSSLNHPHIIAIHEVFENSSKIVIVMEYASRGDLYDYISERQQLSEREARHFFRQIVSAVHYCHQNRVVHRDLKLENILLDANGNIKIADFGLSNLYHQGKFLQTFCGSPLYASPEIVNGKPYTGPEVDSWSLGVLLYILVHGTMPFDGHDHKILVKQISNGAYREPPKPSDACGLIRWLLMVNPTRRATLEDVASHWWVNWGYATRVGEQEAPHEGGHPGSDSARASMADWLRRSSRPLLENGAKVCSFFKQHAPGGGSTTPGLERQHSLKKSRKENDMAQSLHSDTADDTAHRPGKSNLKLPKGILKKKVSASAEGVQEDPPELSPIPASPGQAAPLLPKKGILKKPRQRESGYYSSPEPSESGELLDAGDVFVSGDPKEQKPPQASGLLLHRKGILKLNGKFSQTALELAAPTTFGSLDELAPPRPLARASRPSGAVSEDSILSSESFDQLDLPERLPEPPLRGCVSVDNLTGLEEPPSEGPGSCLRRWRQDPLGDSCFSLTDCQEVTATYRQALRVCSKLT
The experiment in a line: Inhibition of human recombinant NuaK2 at 500 nM related to control ULK1.

Experiment [8] addresses T4, Serine/threonine-protein kinase TBK1 (Homo sapiens) (UniProt Q9UHD2).
T4 sequence (whole entry): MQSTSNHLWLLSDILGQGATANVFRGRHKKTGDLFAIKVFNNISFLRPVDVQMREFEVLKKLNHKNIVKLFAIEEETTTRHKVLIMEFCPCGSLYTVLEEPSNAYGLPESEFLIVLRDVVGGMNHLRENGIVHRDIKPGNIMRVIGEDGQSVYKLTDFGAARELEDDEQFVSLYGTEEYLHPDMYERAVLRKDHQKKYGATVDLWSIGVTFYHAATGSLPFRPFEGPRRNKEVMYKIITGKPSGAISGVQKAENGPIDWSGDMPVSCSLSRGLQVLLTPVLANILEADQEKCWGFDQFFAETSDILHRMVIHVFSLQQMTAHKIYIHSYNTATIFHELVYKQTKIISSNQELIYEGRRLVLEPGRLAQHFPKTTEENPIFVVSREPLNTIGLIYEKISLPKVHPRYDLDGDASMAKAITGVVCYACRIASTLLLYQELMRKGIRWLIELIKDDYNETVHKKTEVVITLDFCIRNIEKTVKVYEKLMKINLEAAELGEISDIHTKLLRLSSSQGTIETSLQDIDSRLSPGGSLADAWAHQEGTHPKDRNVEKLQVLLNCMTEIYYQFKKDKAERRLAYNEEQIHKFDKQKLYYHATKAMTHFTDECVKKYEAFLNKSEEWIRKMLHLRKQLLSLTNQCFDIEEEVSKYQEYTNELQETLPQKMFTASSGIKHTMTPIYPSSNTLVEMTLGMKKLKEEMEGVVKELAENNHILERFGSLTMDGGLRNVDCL
The experiment in a line: Inhibition of human recombinant TBK1 at 500 nM related to control ULK1.

SMILES strings stand for the structures.

Serine/threonine-protein kinase SIK3 (Homo sapiens), sequence (Q9Y2K2 whole entry, looked up): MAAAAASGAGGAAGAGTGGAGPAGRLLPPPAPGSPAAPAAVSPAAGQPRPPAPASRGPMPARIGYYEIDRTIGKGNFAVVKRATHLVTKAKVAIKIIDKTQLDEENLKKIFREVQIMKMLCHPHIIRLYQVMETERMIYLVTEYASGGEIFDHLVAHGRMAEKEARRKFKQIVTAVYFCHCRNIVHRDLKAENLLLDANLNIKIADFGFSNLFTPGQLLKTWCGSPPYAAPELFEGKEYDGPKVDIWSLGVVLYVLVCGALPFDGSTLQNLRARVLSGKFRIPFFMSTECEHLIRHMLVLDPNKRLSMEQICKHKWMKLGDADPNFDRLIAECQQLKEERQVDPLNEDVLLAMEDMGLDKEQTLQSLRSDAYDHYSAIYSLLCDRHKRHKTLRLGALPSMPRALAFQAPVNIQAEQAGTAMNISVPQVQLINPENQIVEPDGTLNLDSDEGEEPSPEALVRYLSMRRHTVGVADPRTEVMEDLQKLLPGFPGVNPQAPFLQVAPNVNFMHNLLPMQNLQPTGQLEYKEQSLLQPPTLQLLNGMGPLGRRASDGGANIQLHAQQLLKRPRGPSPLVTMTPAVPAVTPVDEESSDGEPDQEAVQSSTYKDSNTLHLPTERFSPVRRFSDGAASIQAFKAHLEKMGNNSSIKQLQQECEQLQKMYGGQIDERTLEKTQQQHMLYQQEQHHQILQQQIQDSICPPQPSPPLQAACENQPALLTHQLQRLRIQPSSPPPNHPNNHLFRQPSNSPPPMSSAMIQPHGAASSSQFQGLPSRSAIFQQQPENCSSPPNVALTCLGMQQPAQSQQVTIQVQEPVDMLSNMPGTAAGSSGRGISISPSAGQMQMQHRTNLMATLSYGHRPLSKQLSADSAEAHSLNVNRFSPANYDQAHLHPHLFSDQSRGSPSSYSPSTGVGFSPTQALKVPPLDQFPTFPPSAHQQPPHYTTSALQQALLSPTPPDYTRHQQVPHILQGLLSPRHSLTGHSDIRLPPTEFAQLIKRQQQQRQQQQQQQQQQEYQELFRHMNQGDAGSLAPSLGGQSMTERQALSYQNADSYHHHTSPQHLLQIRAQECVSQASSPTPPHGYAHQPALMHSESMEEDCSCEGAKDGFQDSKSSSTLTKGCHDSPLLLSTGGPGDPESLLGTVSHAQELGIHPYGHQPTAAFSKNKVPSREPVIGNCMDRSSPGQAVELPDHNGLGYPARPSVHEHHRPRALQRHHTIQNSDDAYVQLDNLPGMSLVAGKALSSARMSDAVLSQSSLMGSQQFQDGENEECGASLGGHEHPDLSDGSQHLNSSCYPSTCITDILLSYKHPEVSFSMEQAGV
Calcium/calmodulin-dependent protein kinase type 1 (Homo sapiens), sequence (Q14012 whole entry, looked up): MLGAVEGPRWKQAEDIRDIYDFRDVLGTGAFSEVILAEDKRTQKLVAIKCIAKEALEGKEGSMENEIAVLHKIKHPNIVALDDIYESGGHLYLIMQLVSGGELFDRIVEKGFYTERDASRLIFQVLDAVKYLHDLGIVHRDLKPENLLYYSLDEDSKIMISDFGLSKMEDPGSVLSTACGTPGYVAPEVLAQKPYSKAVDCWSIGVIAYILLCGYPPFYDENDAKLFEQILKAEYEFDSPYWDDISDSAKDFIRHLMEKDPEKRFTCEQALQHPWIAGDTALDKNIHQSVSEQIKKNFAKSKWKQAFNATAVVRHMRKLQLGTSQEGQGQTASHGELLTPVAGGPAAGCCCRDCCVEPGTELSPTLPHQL

With `CC(C)[C@H](NC(=O)c1cc(-c2cnn3cc(-c4ccc(OCCN5CCCCC5)cc4)cnc23)cs1)C(F)(F)F`, in experiment [1], the inhibition came to 7%. Besides, the figures for the fold change (FC) in experiment [2] and in experiment [3] were 0.28 and 0, respectively.
For the compound `O=C(N[C@@H](C1CC1)C(F)(F)F)c1cc(-c2cnn3cc(-c4ccc(F)cc4)cnc23)cs1`, the results for the fold change (FC) in experiment [4] and in experiment [5] were 0 and 0.81, respectively.
Take `CNC(=O)c1ccccc1Oc1nc(Nc2cc(OC)c(OC)c(OC)c2)ncc1Br`: the fold change (FC) in experiment [6] was 0.2; in experiment [7] it was 0.86; in experiment [8], 0.

Broadly, the inhibition is the percentage by which the read-out fell short of the control.

Values taken from ChEMBL document CHEMBL5653631, “A Potent and Selective ULK1 Inhibitor Suppresses Autophagy and Sensitizes Cancer Cells to Nutrient Stress” (iScience, 2018).
